Measured values reported in ChEMBL document CHEMBL1799956, “Convergent synthesis and biological evaluation of 2-amino-4-(3',4',5'-trimethoxyphenyl)-5-aryl thiazoles as microtubule targeting agents” (J Med Chem, 2011).
Activity calls are given as the source filed them. No cut-off for these calls is given here.

Legend:
HeLa [1] = assay: Induction of apoptosis in human HeLa cells assessed as reduction in p21 expression at 10 to 100 nM after 24 hrs by Western blot analysis
HeLa [2] = assay: Induction of apoptosis in human HeLa cells assessed as no change in mitochondrial potential at 100 nM after 48 hrs using JC-1 staining by flow cytometry; format: functional, cell-based
HeLa [3] = assay: Induction of apoptosis in human HeLa cells assessed as abnormal mitotic figures at 10 uM after 24 to 48 hrs using Giemsa's staining by microscopic analysis; format: functional, cell-based
How it was run: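 HeLa treated 48 h, Giemsa stained and examined by light microscopy at 60× magnification.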

HeLa [4] = assay: Antiproliferative activity against human HeLa cells assessed as growth inhibition after 72 hrs by MTT assay; format: functional, cell-based
CCRF-CEM = assay: Fold resistance, ratio of IC50 for human vinblastine-resistant CEM/VBL100 cells overexpressing P-gp to IC50 for human CEM cells; format: functional
How it was run: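 Fold resistance taken as the ratio of IC50 in the resistant line to IC50 in the parental line, each IC50 from dose-response curves of at least three independent experiments.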

HeLa [5] = assay: Induction of apoptosis in human HeLa cells assessed as increase in propidium iodide-positive cells after 48 hrs by annexin-V-FITC and propidium iodide staining based flow cytometry; format: functional, cell-based
How it was run: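 Biparametric flow cytometry after annexin-V immunolabelling plus propidium iodide, separating live, early apoptotic, late apoptotic and necrotic cells; HeLa incubated for 24 or 48 h.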

HeLa [6] = assay: Induction of apoptosis in human HeLa cells assessed as increase in phospho-gammaH2AX expression at […] after 24 hrs by Western blot analysis; format: functional, cell-based
How it was run: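 HeLa treated for 24 or 48 h; whole-cell lysates run on SDS-PAGE and blotted for phospho-γH2AX (Ser139).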

HeLa [7] = assay: Induction of apoptosis in human HeLa cells assessed as cleavage of PARP at 10 to 100 nM by Western blotting; conditions: TDE = time-dependent effect
K562 = assay: Antiproliferative activity against human K562 cells assessed as growth inhibition after 72 hrs by MTT assay; format: functional, cell-based; conditions: K562, 72 h
MCF7 = assay: Antiproliferative activity against human MCF7 cells assessed as growth inhibition after 72 hrs by MTT assay; format: functional, cell-based; conditions: MCF7, 72 h
A549 [8] = assay: Fold resistance, ratio of IC50 for human taxol-resistant A549-T12 cells to IC50 for human A549 cells; format: functional
HeLa [9] = assay: Induction of apoptosis in human HeLa cells assessed activation of caspase 2 at 10 to 100 nM after 24 hrs by Western blot analysis
Jurkat [10] = assay: Induction of apoptosis in human Jurkat cells assessed as abnormal mitotic figures at 100 uM after 24 to 48 hrs using Giemsa's staining by microscopic analysis; format: functional, cell-based
How it was run: (§1)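 Giemsa staining, then light-microscope examination of cell morphology. HeLa and Jurkat cells were exposed to compound for 24 and 48 h. Magnification 60×.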

Tubulin (Homo sapiens) = Tubulin (Homo sapiens) (UniProt P68371+Q9H4B7+P0DPH7+P68366+Q13509+Q71U36+P04350+Q3ZCM7+P07437+P68363+Q9BQE3+Q6PEY2+Q13885+Q9BVA1+Q9BUF5); assay: Induction of microtubule disassembly in human HeLa cells assessed as complete loss of microtubules at 100 nM after 48 hrs using DAPI-staining by fluorescence microscopy; format: cell-based
How it was run: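 HeLa cells were exposed to 10 or 100 nM compound for 24 or 48 h, then fixed. Microtubules were stained with FITC-conjugated anti-β-tubulin antibody and imaged by confocal/fluorescence microscopy at 60× magnification.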

A549 [11] = assay: Antiproliferative activity against human A549 cells assessed as growth inhibition after 72 hrs by MTT assay; format: functional, cell-based; conditions: A549, 72 h
HeLa [12] = assay: Induction of cell cycle arrest at G2/M phase in human HeLa cells assessed as increase in cyclin B1 expression at 10 to 100 nM by Western blot analysis; format: functional, cell-based; conditions: TDE = time-dependent effect
How it was run: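 Immunoblot of HeLa lysates after 24 or 48 h of compound treatment at the indicated concentrations. Probed for cyclin B1, p-Cdc2 Y15 and Cdc25c. Slower-migrating Cdc25c bands were taken as a change in phosphorylation.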

HT-29 = assay: Antiproliferative activity against human HT-29 cells assessed as growth inhibition after 72 hrs by MTT assay; format: functional, cell-based; conditions: HT-29, 72 h
Jurkat [13] = assay: Cell cycle arrest in human Jurkat cells assessed as increase of cell population at G2/M phase at 1 to 100 nM after 48 hrs using propidium iodide staining by flow cytometry; format: functional, cell-based
HeLa [14] = assay: Induction of apoptosis in human HeLa cells assessed as multinucleation at 100 uM after 24 to 48 hrs using Giemsa's staining by microscopic analysis; format: functional, cell-based
How it was run: as §1

In the case of `CCOc1ccc(-c2sc(N)nc2-c2cc(OC)c(OC)c(OC)c2)cc1`, the Activity (HeLa [1]) is reported as “Active”, the Activity (HeLa [2]) is reported as “inactive” and the Activity (HeLa [3]) is reported as “Active”. For the same compound, the IC50 (HeLa [4]) was 0.03 nM, the “Ratio IC50” value (CCRF-CEM) was 0.9 and the Activity (HeLa [5]) was “Active”. For the same compound, the Activity (HeLa [6]) was “Active”, the Activity (HeLa [7]) was “tde” and the IC50 (K562) was 0.07 nM. The IC50 (MCF7) was 44 nM, the “Ratio IC50” value (A549 [8]) was 2.2 and the Activity (HeLa [9]) was “Active”. For the same compound, the Activity (Jurkat [10]) was “Active”, the Activity (Tubulin (Homo sapiens)) was “Active” and the IC50 (A549 [11]) was 0.09 nM. For the same compound, the Activity (HeLa [12]) was “tde”, the IC50 (HT-29) was 38.2 nM and the Activity (Jurkat [13]) was “Active”. The Activity (HeLa [14]) was “Active”.
